# Calls of active or inactive are those of the source. No cut-off for these calls is given here.
# Tests used:
# Blood [1] = assay: Anticoagulant activity in human whole blood assessed as clotting formation time at 1.25 x 10^-4M by thromboelastography in presence of extrinsic activators; type: functional
# Summary of the method: (§1)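 Citrated whole blood from healthy donors (1:9 citrate), run within 5 h on a ROTEM analyzer. Compound in saline diluted 1:16 into blood to the final concentration stated; saline control. Intrinsic (InTEM) or extrinsic (ExTEM) activator added. Clot monitored at 37 °C in an oscillating cup-and-pin system for up to 60 min, giving R, K, angle and MA.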
# [2] = target: Coagulation factor X (Homo sapiens) (UniProt P00742); assay: Inhibition of human factor 10a assessed as 25 x 10^-6M chromogenic TH substrate hydrolysis at 0.5 x 10^-3M
# Coagulation factor X (Homo sapiens), sequence (P00742 41-179 limits assumed): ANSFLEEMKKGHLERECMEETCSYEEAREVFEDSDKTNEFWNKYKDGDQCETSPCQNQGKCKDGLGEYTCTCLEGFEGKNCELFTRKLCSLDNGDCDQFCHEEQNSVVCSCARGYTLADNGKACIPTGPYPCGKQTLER
# Coagulation factor X (Homo sapiens), sequence (P00742 235-488 limits assumed): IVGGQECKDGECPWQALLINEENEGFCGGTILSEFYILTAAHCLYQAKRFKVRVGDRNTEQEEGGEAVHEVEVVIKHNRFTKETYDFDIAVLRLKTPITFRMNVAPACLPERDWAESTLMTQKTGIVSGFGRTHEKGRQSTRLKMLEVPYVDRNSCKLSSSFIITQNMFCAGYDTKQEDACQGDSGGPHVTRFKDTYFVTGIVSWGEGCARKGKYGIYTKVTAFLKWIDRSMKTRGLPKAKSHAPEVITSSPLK
# Summary of the method: (§2)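 Direct FXa test, with buffer in place of ATIII: compound in water in 50 mM Tris/HCl pH 8.3, 227 mM NaCl, 0.1% BSA, 10 min at 37 °C. Human FXa (0.5 U/mL final) added for 10 min, then CBS 31.39 (25 or 125 × 10^-6 M). Read at 405 nm every 12 s for 20 min. Percent inhibition from initial slope against water control, Michaelis-Menten fit.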
# [3] = target: T1, Coagulation factor X/antithrombin III (Homo sapiens) (UniProt P01008+P00742); assay: Inhibition of human antithrombin 3/factor 10a assessed as 125 x 10^-6M CBS31.39 substrate hydrolysis at 2 x 10^-3M; type: protein-complex assay
# Mus musculus [4] = assay: Hepatotoxicity in mouse liver assessed as change in plasma GOT/GPT level at 150 umol/kg, ip; type: toxicity, organism-based; conditions: in vivo
# Summary of the method: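 Male CD1 mice (30-35 g), compound in saline ip at 150 µmol/kg. Portal vein citrated blood taken at 30, 60 and 120 min. GOT and GPT (U/L) measured in platelet-poor plasma on an automated chemistry analyzer. Four independent experiments, mean ± SEM.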
# [5] = Antiplatelet activity against collagen EPI-induced human platelet aggregation assessed as closure time at 1.25 x 10^-4M; type: functional
# Summary of the method: (§3)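 Compound solution added to citrated human whole blood (125 µL into 1875 µL) to the final concentration stated, then run on a PFA-100 in collagen/ADP and collagen/epinephrine cartridges. Closure time is the time until platelets occlude the membrane aperture, in seconds. Mean ± SEM of three independent experiments.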
# [6] = target: T1, Coagulation factor X/antithrombin III (Homo sapiens); assay: Inhibition of human antithrombin 3/factor 10a assessed as 25 x 10^-6M CBS31.39 substrate hydrolysis at 1 x 10^-3M; type: protein-complex assay
# [7] = target: Coagulation factor X (Homo sapiens) (UniProt P00742); assay: Inhibition of human factor 10a assessed as 25 x 10^-6M chromogenic TH substrate hydrolysis at 1 x 10^-3M; summary of the method: as §2
# [8] = target: Coagulation factor X (Homo sapiens) (UniProt P00742); assay: Inhibition of human factor 10a assessed as 125 x 10^-6M chromogenic TH substrate hydrolysis at 2 x 10^-3M; summary of the method: as §2
# Blood [9] = assay: Anticoagulant activity in human whole blood assessed as alpha angle at 1.25 x 10^-4M by thromboelastography in presence of extrinsic activators; type: functional; summary of the method: as §1
# [10] = target: Coagulation factor X (Homo sapiens) (UniProt P00742); assay: Inhibition of human factor 10a assessed as 125 x 10^-6M chromogenic TH substrate hydrolysis at 1 x 10^-3M; summary of the method: as §2
# [11] = Anticoagulant activity in human plasma assessed as concentration required to double prothrombin time; type: functional
# Summary of the method: (§4)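 Citrated pooled normal human plasma mixed 1:1 with compound in water (final 5 × 10-3 to 0.05 × 10^-3 M) and held 2 min at 37 °C. APTT: reagent added, 6 min at 37 °C, then 25 mmol/L CaCl2. PT: prewarmed PT reagent. TT: prewarmed thrombin (100 U/mL). Clotting read on a coagulometer, duplicate, three days (n = 6). Doubling concentration taken from linear regression of each concentration-response curve.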
# [12] = target: Coagulation factor X (Homo sapiens) (UniProt P00742); assay: Inhibition of human factor 10a assessed as 25 x 10^-6M chromogenic TH substrate hydrolysis at 2 x 10^-3M; summary of the method: as §2
# [13] = target: T1, Coagulation factor X/antithrombin III (Homo sapiens); assay: Inhibition of human antithrombin 3/factor 10a assessed as 125 x 10^-6M CBS31.39 substrate hydrolysis at 0.5 x 10^-3M; type: protein-complex assay
# [14] = Anticoagulant activity in human plasma assessed as concentration required to double thrombin time; type: functional; summary of the method: as §4
# Mus musculus [15] = assay: Anticoagulant activity in mouse assessed as increase in activated partial prothrombin time at 150 umol/kg, ip relative to control; type: functional
# Summary of the method: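 Adult male CD1 mice (30-35 g) given compound in saline ip at 150 µmol/kg, fasted on the day. Citrated portal vein blood taken at 30, 60 and 120 min. APTT measured in platelet-poor plasma. Expressed as ratio to saline-treated mice, mean ± SEM of three experiments.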
# [16] = target: T1, Coagulation factor X/antithrombin III (Homo sapiens); assay: Inhibition of human antithrombin 3/factor 10a assessed as 125 x 10^-6M CBS31.39 substrate hydrolysis at 1 x 10^-3M; type: protein-complex assay
# [17] = Stability of the compound in human plasma assessed as compound remaining after 3 hrs; type: ADME, cell-free; conditions: read-out: Activity
# Summary of the method: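 Compound at 25 µM final in human plasma diluted 1:1 with PBS pH 7.4, shaken at 37 °C for 180 min. Time-zero and 180-min samples quenched with TBA buffer and cold acetonitrile, then centrifuged. Supernatant dried, redissolved and analysed by HPLC. Three independent samples per time point.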
# Blood [18] = assay: Anticoagulant activity in human whole blood assessed as clotting time at 1.25 x 10^-4M by thromboelastography in presence of intrinsic activators; type: functional; summary of the method: as §1
# [19] = target: T1, Coagulation factor X/antithrombin III (Homo sapiens); assay: Inhibition of human antithrombin 3/factor 10a assessed as 25 x 10^-6M CBS31.39 substrate hydrolysis at 0.5 x 10^-3M; type: protein-complex assay
# Blood [20] = assay: Anticoagulant activity in human whole blood assessed as alpha angle at 1.25 x 10^-4M by thromboelastography in presence of intrinsic activators; type: functional; summary of the method: as §1
# Blood [21] = assay: Anticoagulant activity in human whole blood assessed as clotting time at 1.25 x 10^-4M by thromboelastography in presence of extrinsic activators; type: functional; summary of the method: as §1
# [22] = Antiplatelet activity against collagen ADP-induced human platelet aggregation assessed as closure time at 1.25 x 10^-4M; type: functional; summary of the method: as §3
# [23] = target: Coagulation factor X (Homo sapiens) (UniProt P00742); assay: Inhibition of human factor 10a assessed as 125 x 10^-6M chromogenic TH substrate hydrolysis at 0.5 x 10^-3M; summary of the method: as §2
# [24] = Anticoagulant activity in human plasma assessed as concentration required to double activated partial prothrombin time; type: functional; summary of the method: as §4
# [25] = target: T1, Coagulation factor X/antithrombin III (Homo sapiens); assay: Inhibition of human antithrombin 3/factor 10a assessed as 25 x 10^-6M CBS31.39 substrate hydrolysis at 2 x 10^-3M; type: protein-complex assay
# [26] = target: Prothrombin (Homo sapiens) (UniProt P00734); assay: Inhibition of human thrombin
# Summary of the method: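 Direct thrombin assay without ATIII: compound in water in 50 mM Tris/HCl pH 8.3, 227 mM NaCl, 0.1% BSA, 10 min at 37 °C. Human thrombin (0.06 U/mL final) added for 10 min, then Chromozym TH (178 × 10^-6 M). Read at 405 nm every 12 s for 20 min. Percent inhibition from initial slope against water control. Duplicates on ≥3 days.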
# Blood [27] = assay: Anticoagulant activity in human whole blood assessed as clotting formation time at 1.25 x 10^-4M by thromboelastography in presence of intrinsic activators; type: functional; summary of the method: as §1
# Blood [28] = assay: Anticoagulant activity in human whole blood assessed as maximum amplitude at 1.25 x 10^-4M by thromboelastography in presence of intrinsic activators; type: functional; summary of the method: as §1
# Blood [29] = assay: Anticoagulant activity in human whole blood assessed as maximum amplitude at 1.25 x 10^-4M by thromboelastography in presence of extrinsic activators; type: functional; summary of the method: as §1
smiles,measurement,setting,value
C[C@H]1O[C@@H](OC[C@@H]2O[C@H](Oc3c(-c4ccc(OS(=O)(=O)O)c(OS(=O)(=O)O)c4)oc4cc(OS(=O)(=O)O)cc(OS(=O)(=O)O)c4c3=O)[C@@H](OS(=O)(=O)O)[C@H](OS(=O)(=O)O)[C@H]2OS(=O)(=O)O)[C@@H](OS(=O)(=O)O)[C@@H](OS(=O)(=O)O)[C@@H]1OS(=O)(=O)O,Time,Blood [1],257 s
same,inhibition,[2],inactive
same,inhibition,[3],33.1%
same,Activity,Mus musculus [4],Non-toxic
same,Time,[5],244 s
same,inhibition,[6],30.5%
same,inhibition,[7],30.9%
same,inhibition,[8],42.7%
same,Activity,Blood [9],51 degree
same,inhibition,[10],32%
same,2PT,[11],649 µM
same,inhibition,[12],40%
same,inhibition,[13],inactive
same,Activity,[14],877 µM
same,fold change (FC),Mus musculus [15],1.5
same,inhibition,[16],20.7%
same,remaining at 3 h,[17],95%
same,Time,Blood [18],261 s
same,inhibition,[19],29.3%
same,Activity,Blood [20],61 degree
same,Time,Blood [21],120 s
same,Time,[22],189 s
same,inhibition,[23],22.4%
same,2aPTT,[24],66 µM
same,inhibition,[25],31.4%
same,inhibition,[26],inactive
same,Time,Blood [27],176 s
same,Activity,Blood [28],48 mm
same,Activity,Blood [29],46 mm
